From ChEMBL document CHEMBL1681713, “Lead detoxification activities and ADMET hepatotoxicities of a class of novel 5-(1-carbonyl-L-amino-acid)-2,2-dimethyl-[1,3]dithiolane-4-carboxylic acids” (Bioorg Med Chem Lett, 2011)

How the values were obtained:
Brain [1] = experiment: Toxicity in mouse assessed as effect on iron level in brain per gram of organ at 0.4 mmol/kg, ip qd for 5 days; assay type: organism-based; settings: in vivo, 120 h
Liver [2] = experiment: Toxicity in mouse assessed as effect on iron level in liver per gram of organ at 0.4 mmol/kg, ip qd for 5 days; assay type: organism-based; settings: in vivo, 120 h
Liver [3] = experiment: Toxicity in mouse assessed as effect on manganese level in liver per gram of organ at 0.4 mmol/kg, ip qd for 5 days; assay type: organism-based; settings: in vivo, 120 h
Brain [4] = experiment: Toxicity in mouse assessed as effect on manganese level in brain per gram of organ at 0.4 mmol/kg, ip qd for 5 days; assay type: organism-based; settings: in vivo, 120 h
Kidney [5] = experiment: Toxicity in mouse assessed as effect on copper level in kidney per gram of organ at 0.4 mmol/kg, ip qd for 5 days; assay type: organism-based; settings: in vivo, 120 h
[6] = Detoxification activity against lead-induced toxicity in mouse assessed as reduction lead level in urine at 0.4 mmol/kg, ip qd for 5 days measured 24 hrs last post dose by synchrotron X-ray fluorescence analysis; assay type: functional
Summary of the method: (§1)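 Lead-loaded mice were given normal saline vehicle, DL-penicillamine or NaDMS (positive controls), or test agent, each at 0.4 mmol/kg; n = 12 per group. Lead was measured in feces and urine and reported as mean ± SD µg Pb/g excrement against the NS group.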

Liver [7] = experiment: Toxicity in mouse assessed as effect on calcium level in liver per gram of organ at 0.4 mmol/kg, ip qd for 5 days; assay type: organism-based; settings: in vivo, 120 h
Femur = experiment: Detoxification activity against lead-induced toxicity in mouse assessed as reduction lead level in femurs per gram of organ at 0.4 mmol/kg, ip qd for 5 days measured 24 hrs last post dose by synchrotron X-ray fluorescence analysis; assay type: functional
Summary of the method: (§2)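 Lead-loaded mice were given normal saline vehicle (negative control) or test agent at 0.2, 0.4 or 0.6 mmol/kg. Lead was measured in liver, kidney, left femur and brain and reported as mean ± SD µg Pb/g organ against the NS group.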

Brain [8] = experiment: Detoxification activity against lead-induced toxicity in mouse assessed as reduction lead level in brain per gram of organ at 0.4 mmol/kg, ip qd for 5 days measured 24 hrs last post dose by synchrotron X-ray fluorescence analysis; assay type: functional; summary of the method: as §2
Brain [9] = experiment: Toxicity in mouse assessed as effect on calcium level in brain per gram of organ at 0.4 mmol/kg, ip qd for 5 days; assay type: organism-based; settings: in vivo, 120 h
Kidney [10] = experiment: Toxicity in mouse assessed as effect on zinc level in kidney per gram of organ at 0.4 mmol/kg, ip qd for 5 days; assay type: organism-based; settings: in vivo, 120 h
Kidney [11] = experiment: Toxicity in mouse assessed as effect on manganese level in kidney per gram of organ at 0.4 mmol/kg, ip qd for 5 days; assay type: organism-based; settings: in vivo, 120 h
Liver [12] = experiment: Detoxification activity against lead-induced toxicity in mouse assessed as reduction lead level in liver per gram of organ at 0.4 mmol/kg, ip qd for 5 days measured 24 hrs last post dose by synchrotron X-ray fluorescence analysis; assay type: functional; summary of the method: as §2
Liver [13] = experiment: Toxicity in mouse assessed as effect on copper level in liver per gram of organ at 0.4 mmol/kg, ip qd for 5 days; assay type: organism-based; settings: in vivo, 120 h
Kidney [14] = experiment: Toxicity in mouse assessed as effect on iron level in kidney per gram of organ at 0.4 mmol/kg, ip qd for 5 days; assay type: organism-based; settings: in vivo, 120 h
Kidney [15] = experiment: Toxicity in mouse assessed as effect on calcium level in kidney per gram of organ at 0.4 mmol/kg, ip qd for 5 days; assay type: organism-based; settings: in vivo, 120 h
Mus musculus = experiment: Toxicity in mouse assessed as change in bodyweight at 0.4 mmol/kg, ip qd for 5 days; assay type: organism-based; settings: in vivo, 120 h
Summary of the method: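 Lead-loaded mice were given normal saline vehicle or test agent at 0.4 mmol/kg. Body weights were recorded and compared with the NS group to assess growth.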

Liver [16] = experiment: Toxicity in mouse assessed as effect on zinc level in liver per gram of organ at 0.4 mmol/kg, ip qd for 5 days; assay type: organism-based; settings: in vivo, 120 h
Brain [17] = experiment: Toxicity in mouse assessed as effect on zinc level in brain per gram of organ at 0.4 mmol/kg, ip qd for 5 days; assay type: organism-based; settings: in vivo, 120 h
Brain [18] = experiment: Toxicity in mouse assessed as effect on copper level in brain per gram of organ at 0.4 mmol/kg, ip qd for 5 days; assay type: organism-based; settings: in vivo, 120 h
Kidney [19] = experiment: Detoxification activity against lead-induced toxicity in mouse assessed as reduction lead level in kidney per gram of organ at 0.4 mmol/kg, ip qd for 5 days measured 24 hrs last post dose by synchrotron X-ray fluorescence analysis; assay type: functional; summary of the method: as §2
[20] = Detoxification activity against lead-induced toxicity in mouse assessed as reduction lead level in feces at 0.4 mmol/kg, ip qd for 5 days measured 24 hrs last post dose by synchrotron X-ray fluorescence analysis; assay type: functional; summary of the method: as §1
[21] = Apparent permeability from basolateral to apical side of human Caco2 cells at 4 mM up to 120 mins by HPLC analysis; assay type: ADME, cell-based; settings: Caco-2
Summary of the method: (§3)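 Permeability measured across Caco-2 cell monolayers.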

[22] = Apparent permeability from apical to basolateral side of human Caco2 cells at 4 mM up to 120 mins by HPLC analysis; assay type: ADME, cell-based; settings: Caco-2; summary of the method: as §3
Caco-2 = experiment: Efflux ratio of permeability […] in human Caco2 cells at 4 mM up to 120 mins by HPLC analysis; assay type: ADME, cell-based; settings: caco-2, 2 h, 4000 µM; summary of the method: as §3

Row | SMILES | Activity (Brain [1]) [µg/g] | Activity (Liver [2]) [µg/g] | Activity (Liver [3]) [µg/g] | Activity (Brain [4]) [µg/g] | Activity (Kidney [5]) [µg/g] | Activity [6] [µg/g] | Activity (Liver [7]) [µg/g] | Activity (Femur) [µg/g] | Activity (Brain [8]) [µg/g] | Activity (Brain [9]) [µg/g] | Activity (Kidney [10]) [µg/g] | Activity (Kidney [11]) [µg/g] | Activity (Liver [12]) [µg/g] | Activity (Liver [13]) [µg/g] | Activity (Kidney [14]) [µg/g] | Activity (Kidney [15]) [µg/g] | Activity (Mus musculus) [g] | Activity (Liver [16]) [µg/g] | Activity (Kidney [19]) [µg/g] | Activity [20] [µg/g] | other results
1 | CC1(C)SC(C(=O)O)C(C(=O)N[C@@H](CCC(N)=O)C(=O)O)S1 (some centres undefined) | 57.66 | 153.02 | 1.37 | 0.69 | 3.59 | 2.89 | 59.07 | 14.59 | 1.02 | 71.82 | 28.09 | 1.33 | 3.07 | 3.76 | 94.48 | 76.93 | 29.6 | 37.85 | 6.86 | 4.5 | Activity (Brain [17]): 34.68 µg/g; Activity (Brain [18]): 2.64 µg/g
2 | CC1(C)SC(C(=O)O)C(C(=O)NCC(=O)O)S1 (centres undefined) | 57.03 | 154.3 | 1.29 | 0.74 | 3.62 | 2.07 | 60.01 | 20.82 | 1.39 | 71.4 | 27.68 | 1.31 | 3.29 | 3.58 | 94.4 | 76.17 | 30.4 | 36.35 | 6.68 | 4.53 | Activity (Brain [17]): 34.31 µg/g; Activity (Brain [18]): 2.5 µg/g
3 | O=C([O-])C(S)C(S)C(=O)[O-].[Na+].[Na+] (centres undefined) | – | – | – | – | – | 1.79 | – | 14.31 | 1.72 | – | – | – | 4.75 | – | – | – | – | – | 6.23 | 4.59 | Papp B→A at 2 h, 4000 µM [21]: 10 ×10⁻⁶ cm/s; Papp A→B at 2 h, 4000 µM [22]: 11 ×10⁻⁶ cm/s; Ratio (Caco-2): 1.1
4 | CC1(C)SC(C(=O)O)C(C(=O)N[C@@H](CCC(=O)O)C(=O)O)S1 (some centres undefined) | 57.57 | 154.4 | 1.4 | 0.77 | 3.73 | 2.65 | 60.4 | 13.69 | 1.22 | 69.99 | 28.16 | 1.35 | 5.64 | 3.72 | 93.97 | 77.45 | 30.5 | 38.01 | 7.21 | 4.49 | Activity (Brain [17]): 34.99 µg/g; Activity (Brain [18]): 2.5 µg/g
5 | CC1(C)SC(C(=O)O)C(C(=O)N[C@@H](Cc2c[nH]c3ccccc23)C(=O)O)S1 (some centres undefined) | 56.94 | 153.84 | 1.4 | 0.78 | 3.69 | 2.84 | 59.69 | 17.66 | 1.21 | 69.35 | 27.99 | 1.4 | 5.59 | 3.76 | 93.07 | 76.92 | 30.8 | 36.96 | 7.5 | 4.14 | Activity (Brain [17]): 33.04 µg/g; Activity (Brain [18]): 2.39 µg/g
6 | CC1(C)SC(C(=O)O)C(C(=O)N[C@@H](CO)C(=O)O)S1 (some centres undefined) | 56.47 | 153.39 | 1.37 | 0.78 | 3.73 | 2.83 | 59.65 | 14.7 | 1.05 | 68.08 | 28.1 | 1.42 | 3.21 | 3.73 | 93.69 | 75.89 | 31.5 | 37 | 6.43 | 4.41 | Activity (Brain [17]): 34.09 µg/g; Activity (Brain [18]): 2.39 µg/g
7 | CC(C)(S)C(N)C(=O)O (racemic) [DL-PENICILLAMINE] | – | – | – | – | – | 1.94 | – | 14.99 | 1.61 | – | – | – | 3.52 | – | – | – | – | – | 7.24 | 3.26 | Papp B→A at 2 h, 4000 µM [21]: 11.5 ×10⁻⁶ cm/s; Papp A→B at 2 h, 4000 µM [22]: 13.1 ×10⁻⁶ cm/s; Ratio (Caco-2): 1.14
8 | CC(C)C[C@H](NC(=O)C1SC(C)(C)SC1C(=O)O)C(=O)O (some centres undefined) | 57.49 | 153.8 | 1.41 | 0.7 | 3.65 | 3.44 | 59.8 | 16.33 | 1.44 | 69.29 | 26.99 | 1.41 | 3.64 | 3.59 | 93.02 | 76.48 | 29.7 | 37.88 | 7.32 | 3.99 | Activity (Brain [17]): 32.49 µg/g; Activity (Brain [18]): 2.6 µg/g
9 | CC1(C)SC(C(=O)O)C(C(=O)N[C@@H](Cc2ccccc2)C(=O)O)S1 (some centres undefined) | 56.31 | 154.97 | 1.31 | 0.75 | 3.59 | 1.72 | 60.61 | 16.75 | 1.11 | 69.84 | 27.57 | 1.43 | 4.6 | 3.63 | 94.82 | 76.76 | 29.9 | 36.69 | 6.61 | 4.85 | Activity (Brain [17]): 34.51 µg/g; Activity (Brain [18]): 2.59 µg/g
10 | CC(C)[C@H](NC(=O)C1SC(C)(C)SC1C(=O)O)C(=O)O (some centres undefined) | 57.35 | 155.25 | 1.4 | 0.76 | 3.62 | 2.65 | 60.24 | 14.93 | 1.49 | 72 | 27.64 | 1.4 | 3.19 | 3.51 | 95.56 | 76.97 | 29.9 | 36.49 | 6.16 | 4.76 | Activity (Brain [17]): 34.51 µg/g; Activity (Brain [18]): 2.55 µg/g
